Measurements from ChEMBL document CHEMBL3603837, “Indole Glucocorticoid Receptor Antagonists Active in a Model of Dyslipidemia Act via a Unique Association with an Agonist Binding Site” (J Med Chem, 2015).
Active and inactive are the calls of the source. No cut-off for these calls is given here.

Assays:
[1] = target: T1, Estrogen receptor (Homo sapiens) (UniProt P03372); test: Binding affinity to human estrogen receptor expressed in HEK293 cells by scintillation counting based radioligand competition binding assay; assay type: cell-based
T1 sequence (whole entry): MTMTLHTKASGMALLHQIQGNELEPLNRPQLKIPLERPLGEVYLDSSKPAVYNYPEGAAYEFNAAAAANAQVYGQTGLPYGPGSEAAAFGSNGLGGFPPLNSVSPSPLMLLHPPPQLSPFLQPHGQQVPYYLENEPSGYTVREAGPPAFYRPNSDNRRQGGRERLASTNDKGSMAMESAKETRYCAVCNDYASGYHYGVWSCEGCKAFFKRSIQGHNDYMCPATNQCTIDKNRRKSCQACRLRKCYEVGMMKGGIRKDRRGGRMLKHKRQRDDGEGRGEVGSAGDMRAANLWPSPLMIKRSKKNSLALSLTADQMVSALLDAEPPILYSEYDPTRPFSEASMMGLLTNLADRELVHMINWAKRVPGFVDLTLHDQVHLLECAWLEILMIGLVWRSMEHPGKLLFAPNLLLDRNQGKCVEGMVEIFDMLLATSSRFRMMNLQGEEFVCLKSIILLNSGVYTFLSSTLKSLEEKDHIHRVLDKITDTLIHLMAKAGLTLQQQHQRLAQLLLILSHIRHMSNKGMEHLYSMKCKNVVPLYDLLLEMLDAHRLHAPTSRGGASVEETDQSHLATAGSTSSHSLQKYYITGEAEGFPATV

[2] = target: T2, Glucocorticoid receptor (Homo sapiens) (UniProt P04150); test: Displacement of [3H]-dexamethasone from human glucocorticoid receptor expressed in HEK293 cells at 10 uM by scintillation counting based radioligand competition binding assay; assay type: cell-based
T2 sequence (whole entry): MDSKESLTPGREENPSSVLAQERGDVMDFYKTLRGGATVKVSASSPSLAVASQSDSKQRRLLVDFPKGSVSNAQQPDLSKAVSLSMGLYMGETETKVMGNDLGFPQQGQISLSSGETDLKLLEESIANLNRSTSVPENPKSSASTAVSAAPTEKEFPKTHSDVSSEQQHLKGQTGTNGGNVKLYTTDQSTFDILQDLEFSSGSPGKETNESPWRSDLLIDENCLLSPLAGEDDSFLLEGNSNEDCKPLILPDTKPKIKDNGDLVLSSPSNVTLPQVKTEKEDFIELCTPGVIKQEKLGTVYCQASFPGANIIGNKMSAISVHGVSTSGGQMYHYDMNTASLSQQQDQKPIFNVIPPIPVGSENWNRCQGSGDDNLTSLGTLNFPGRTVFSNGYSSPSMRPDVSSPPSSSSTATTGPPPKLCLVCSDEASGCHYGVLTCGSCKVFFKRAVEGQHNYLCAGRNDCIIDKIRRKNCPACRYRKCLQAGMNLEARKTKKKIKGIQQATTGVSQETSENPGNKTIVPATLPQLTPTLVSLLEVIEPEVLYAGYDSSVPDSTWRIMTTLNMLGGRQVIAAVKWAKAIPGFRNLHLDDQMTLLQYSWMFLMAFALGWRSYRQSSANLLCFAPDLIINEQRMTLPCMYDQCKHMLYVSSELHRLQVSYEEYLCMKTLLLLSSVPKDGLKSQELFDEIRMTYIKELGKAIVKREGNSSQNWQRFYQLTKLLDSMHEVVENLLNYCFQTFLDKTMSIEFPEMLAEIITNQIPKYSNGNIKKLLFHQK
Outline: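 Competition binding with 0.3 nM [3H]-dexamethasone and 20 μg 293-GR lysate per well; nonspecific binding defined with 0.5 μM dexamethasone. Incubated overnight at 4 °C, free ligand removed with charcoal–dextran, then scintillation counting. Percent inhibition at 10 μM was calculated.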

Syrian golden hamster [3] = test: Increase in HDL level in high fat and high cholesterol diet fed Syrian golden hamster at 30 mg/kg, po qd for 14 days; assay type: functional, Mesocricetus auratus
Outline: (§1)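 Groups of Syrian golden hamsters (n = 6) kept on a high fat, high cholesterol diet for 14 days, dosed orally at 30 mg/kg once daily. Plasma HDL and LDL compared against untreated HFHC controls; mean with standard errors.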

Syrian golden hamster [4] = test: Reduction in LDL level in high fat and high cholesterol diet fed Syrian golden hamster at 30 mg/kg, po qd for 14 days; assay type: functional; conditions: Mesocricetus auratus, 336 h; outline: as §1
[5] = target: T3, Mineralocorticoid receptor (Homo sapiens, UniProt P08235); test: biochemical
T3 sequence (P08235 whole entry): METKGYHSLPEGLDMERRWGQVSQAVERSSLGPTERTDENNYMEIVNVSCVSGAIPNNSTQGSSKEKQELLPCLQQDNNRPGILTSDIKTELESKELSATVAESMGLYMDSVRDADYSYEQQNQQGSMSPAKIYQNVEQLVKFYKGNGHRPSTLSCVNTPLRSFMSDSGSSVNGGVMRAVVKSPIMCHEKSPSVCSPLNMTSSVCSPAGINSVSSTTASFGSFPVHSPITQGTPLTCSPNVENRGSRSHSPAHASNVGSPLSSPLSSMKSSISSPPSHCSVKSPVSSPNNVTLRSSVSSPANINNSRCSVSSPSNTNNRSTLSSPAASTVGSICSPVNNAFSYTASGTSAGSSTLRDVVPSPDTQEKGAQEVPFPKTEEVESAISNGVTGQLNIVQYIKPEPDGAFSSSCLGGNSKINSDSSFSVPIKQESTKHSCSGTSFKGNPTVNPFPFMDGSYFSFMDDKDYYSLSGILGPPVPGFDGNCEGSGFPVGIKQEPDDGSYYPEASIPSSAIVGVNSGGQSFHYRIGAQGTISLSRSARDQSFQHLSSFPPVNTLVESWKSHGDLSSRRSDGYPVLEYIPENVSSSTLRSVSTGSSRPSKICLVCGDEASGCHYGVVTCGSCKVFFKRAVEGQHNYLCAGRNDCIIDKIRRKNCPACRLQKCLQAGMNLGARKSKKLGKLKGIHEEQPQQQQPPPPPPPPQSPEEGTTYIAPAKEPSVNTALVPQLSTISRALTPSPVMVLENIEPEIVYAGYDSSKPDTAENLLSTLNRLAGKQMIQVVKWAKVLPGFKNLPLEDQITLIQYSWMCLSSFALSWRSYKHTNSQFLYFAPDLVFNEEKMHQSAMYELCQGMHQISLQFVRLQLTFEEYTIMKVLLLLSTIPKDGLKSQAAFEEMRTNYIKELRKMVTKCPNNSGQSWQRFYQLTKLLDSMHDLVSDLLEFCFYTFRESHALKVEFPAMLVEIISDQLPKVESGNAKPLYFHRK

Androgen receptor = target: T4, Androgen receptor (Homo sapiens, UniProt P10275); test: biochemical
T4 sequence (P10275 whole entry): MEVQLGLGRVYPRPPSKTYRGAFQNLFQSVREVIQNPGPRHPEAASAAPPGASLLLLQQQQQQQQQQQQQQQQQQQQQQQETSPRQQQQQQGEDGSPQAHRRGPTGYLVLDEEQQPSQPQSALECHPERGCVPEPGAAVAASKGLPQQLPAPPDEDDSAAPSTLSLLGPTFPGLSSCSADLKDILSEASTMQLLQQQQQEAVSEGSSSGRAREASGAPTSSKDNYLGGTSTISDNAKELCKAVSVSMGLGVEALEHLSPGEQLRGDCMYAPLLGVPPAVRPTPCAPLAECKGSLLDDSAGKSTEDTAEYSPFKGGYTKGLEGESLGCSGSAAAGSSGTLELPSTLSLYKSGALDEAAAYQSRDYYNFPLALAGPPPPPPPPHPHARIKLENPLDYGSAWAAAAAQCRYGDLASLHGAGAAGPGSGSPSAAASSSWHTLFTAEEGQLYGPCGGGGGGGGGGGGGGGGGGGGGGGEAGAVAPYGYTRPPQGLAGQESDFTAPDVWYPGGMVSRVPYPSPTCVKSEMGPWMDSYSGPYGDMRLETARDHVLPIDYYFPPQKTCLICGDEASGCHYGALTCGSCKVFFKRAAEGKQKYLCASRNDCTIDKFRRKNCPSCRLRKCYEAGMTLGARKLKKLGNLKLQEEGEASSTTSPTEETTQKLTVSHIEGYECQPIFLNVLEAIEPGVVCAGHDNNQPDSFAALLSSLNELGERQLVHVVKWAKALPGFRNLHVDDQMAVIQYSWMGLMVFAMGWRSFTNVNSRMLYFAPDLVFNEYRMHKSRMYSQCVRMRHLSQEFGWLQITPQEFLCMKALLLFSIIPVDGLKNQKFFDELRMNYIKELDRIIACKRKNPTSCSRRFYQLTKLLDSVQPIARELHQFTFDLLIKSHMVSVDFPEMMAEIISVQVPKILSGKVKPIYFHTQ

COc1ccc(-c2c[nH]c3c(NS(C)(=O)=O)cccc23)cc1F
Activity [1]: inactive

Cc1[nH]c2ccccc2c1-c1ccccc1
Activity [1]: inactive | Activity [2]: inactive

CC#C[C@]1(O)CC[C@H]2[C@@H]3CCC4=CC(=O)CCC4=C3[C@@H](c3ccc(N(C)C)cc3)C[C@@]21C [MIFEPRISTONE]
Activity [1]: inactive | Activity (Syrian golden hamster [3]): 35% | inhibition in vivo at 30 mg/kg (Syrian golden hamster [4]): 43%

COc1ccc(F)cc1-c1c[nH]c2c(NC(C)=O)cccc12
Activity [1]: inactive | Ki [5]: 6.53 µM | Ki (Androgen receptor): 6.12 µM

COc1cc(F)ccc1-c1c(CN(C)Cc2ccccc2)[nH]c2c([N+](=O)[O-])cc(C(C)C)cc12
Activity [1]: inactive | Activity [2]: inactive
